Results gathered from unrelated publications.
Compare with care: the assays were run in different laboratories. pIC50: −log10 of the molar value.
gag-pol reverse transcriptase: Gag-Pol polyprotein, reverse transcriptase (gag-pol, Human immunodeficiency virus 1, UniProt P03366)
PRMT6: Protein arginine N-methyltransferase 6 (PRMT6, Homo sapiens, UniProt Q96LA8)
gyrA: DNA gyrase subunit A (gyrA, Escherichia coli K-12, UniProt P0AES4)
ABL1: Tyrosine-protein kinase ABL1 (ABL1, Homo sapiens, UniProt P00519)
PTK2B: Protein-tyrosine kinase 2-beta (PTK2B, Homo sapiens, UniProt Q14289)
EP300: Histone acetyltransferase p300 (EP300, Homo sapiens, UniProt Q09472)
ERBB2: Receptor tyrosine-protein kinase erbB-2 (ERBB2, Homo sapiens, UniProt P04626)

Structure (SMILES) | target | observed | mode | method | pH | pIC50
N#Cc1ccc(Nc2nc(N)cc(Oc3ccc(-c4ccc(C#N)cc4)c(F)c3F)n2)cc1 | gag-pol reverse transcriptase | enzyme activity | inhibitor |  |  | 7.52
CC1(C)C(/C=C/C=C2/N(CCCc3ccccc3)c3ccc4ccccc4c3C2(C)C)=[N+](CCCc2ccccc2)c2ccc3ccccc3c21 | PRMT6 | enzyme activity | inhibitor | radiometric |  | 6.12
N#Cc1ccc(Nc2nc(N)cc(Oc3c(F)cc(-c4cccc(F)c4)cc3F)n2)cc1 | gag-pol reverse transcriptase | enzyme activity | inhibitor |  |  | 7.15
CCOC(=O)N1CCC(CN(Cc2ccc(Cl)cc2)Cc2ccc([N+](=O)[O-])s2)C1 (centres unmarked) | Oxysterols receptor LXR-alpha (NR1H3, Homo sapiens, UniProt Q13133) | ligand displacement |  | radioligand |  | 4.89
CC[C@@H](C(=O)Nc1ccc(C(N)=O)c(F)c1)n1cc(OC)c(-c2cc(Cl)ccc2-n2cc(C(F)(F)F)nn2)cc1=O | Plasminogen (PLG, Homo sapiens, UniProt P00747) | enzyme activity | inhibitor |  |  | 5.68
CC(C)Oc1c(NC(=O)c2ccc(NC(=O)[C@H](CC(N)=O)NC(=O)c3ccc(NC(=O)c4ccc(NC(N)=O)cc4)cc3)cc2)ccc(C(=O)Nc2ccc(C(=O)O)cc2)c1O | gyrA | enzyme activity | inhibitor |  |  | 5.06
Nc1ncnc2c1c(Cc1cccc3ccccc13)nn2CC1CCNCC1 | ABL1 | enzyme activity | inhibitor |  |  | < 4.70
CC(C)Oc1c(NC(=O)c2ccc(NC(=O)[C@H](CC(N)=O)NC(=O)c3ccc(NC(=O)c4ccc5c(c4)COC5=O)cc3)cc2)ccc(C(=O)Nc2ccc(C(=O)O)cc2)c1O | gyrA | enzyme activity | inhibitor |  |  | 5.85
N#Cc1ccc(Nc2nc(N)cc(Oc3c(F)cc(-c4ccc(C#N)cc4)cc3F)n2)cc1 | gag-pol reverse transcriptase | enzyme activity | inhibitor |  |  | 7.70
C[C@H]1Oc2cc(cnc2N)-c2c(nn(C)c2C#N)CN(C)C(=O)c2ccc(F)cc21 | PTK2B | enzyme activity | inhibitor | radiometric |  | 8.23
CC(C)Oc1c(NC(=O)c2ccc(NC(=O)[C@H](CC(N)=O)NC(=O)c3cccc(-c4cccc(C#N)c4)c3)cc2)ccc(C(=O)Nc2ccc(C(=O)O)cc2)c1O | gyrA | enzyme activity | inhibitor |  |  | < 4.30
COc1ccc(S(=O)(=O)ON=C2C=C(C)C(=O)C(C)=C2)cc1 | EP300 | enzyme activity | inhibitor | fluorescence |  | 5.70
N#Cc1ccc(Nc2nc(N)cc(Oc3ccc(-c4ccc(C#N)cc4)c(Cl)c3)n2)cc1 | gag-pol reverse transcriptase | enzyme activity | inhibitor |  |  | 7.40
COc1ccc2c(Oc3ccc4c(C(=O)Nc5ccccc5N)cccc4c3)ccnc2c1 | ERBB2 | enzyme activity | inhibitor |  |  | < 6.30
Cc1cc(C)cc(S(=O)(=O)c2c(C(=O)NCCCCCNS(=O)(=O)c3ccc(Br)cc3)[nH]c3ccc(Cl)cc23)c1 | gag-pol reverse transcriptase | enzyme activity | inhibitor | ELISA |  | 6.89
CCCCCCCc1ccc(CCc2cccc(O)c2C(=O)O)cc1 | EP300 | enzyme activity | inhibitor | radiometric |  | < 3.70
Cc1ccc(S(=O)(=O)NCCNC(=O)c2[nH]c3ccc(Cl)cc3c2S(=O)(=O)c2cc(C)cc(C)c2)cc1 | gag-pol reverse transcriptase | enzyme activity | inhibitor | ELISA |  | 7.12
N#Cc1ccc(Nc2nc(N)cc(Oc3ccc(-c4ccccc4C#N)cc3F)n2)cc1 | gag-pol reverse transcriptase | enzyme activity | inhibitor |  |  | 7.00
Cc1cc(C)cc(S(=O)(=O)c2c(C(=O)NCCCNS(=O)(=O)c3ccc(F)cc3)[nH]c3ccc(Cl)cc23)c1 | gag-pol reverse transcriptase | enzyme activity | inhibitor | ELISA |  | 7.00
CNC(=O)c1ccccc1Nc1cc(Nc2cc(C)c(C3CCN(CCCCCCNC(=O)COc4cccc5c4C(=O)N(C4CCC(=O)NC4=O)C5=O)CC3)cc2OC(C)C)ncc1C(F)(F)F (centres unmarked) | PTK2B | enzyme activity | inhibitor |  |  | 6.53
CCCCN1/C(=C/C=C/c2sc3ccc(Br)cc3[n+]2CCCC)Sc2ccc(Br)cc21 | PRMT6 | enzyme activity | inhibitor | radiometric |  | 5.50

Structure (SMILES) | target | observed | mode | method | pH | pIC50
CC(C)Oc1c(NC(=O)c2ccc(NC(=O)[C@H](CC(N)=O)NC(=O)c3ccc(NC(=O)c4ccc(C#N)cc4)cc3)cc2)ccc(C(=O)NC2CCNCC2)c1O | gyrA | enzyme activity | inhibitor |  |  | 6.30
N#Cc1ccc(Nc2nc(N)cc(Oc3ccc(-c4ccc(C#N)cc4)cc3F)n2)cc1 | gag-pol reverse transcriptase | enzyme activity | inhibitor |  |  | 7.52
CS(=O)(=O)/C(C#N)=C/c1cccn1S(=O)(=O)c1c(F)c(F)c(F)c(F)c1F | Protein phosphatase methylesterase 1 (Homo sapiens, UniProt Q9Y570) | enzyme activity | inhibitor |  |  | < 4.70
CC(C)Oc1c(NC(=O)c2ccc(NC(=O)[C@H](CC(N)=O)NC(=O)c3ccc(NC(=O)c4cc(C#N)cn4C)cc3)cc2)ccc(C(=O)Nc2ccc(C(=O)O)cc2)c1O | gyrA | enzyme activity | inhibitor |  |  | 6.15
Cc1cc(C)cc(S(=O)(=O)c2c(C(=O)NCCCNS(=O)(=O)c3cccs3)[nH]c3ccc(Cl)cc23)c1 | gag-pol reverse transcriptase | enzyme activity | inhibitor | ELISA |  | 6.72
CC(C)Oc1c(NC(=O)c2ccc(NC(=O)[C@H](CC(N)=O)NC(=O)c3ccc(NC(=O)c4cc(=O)c(O)c[nH]4)cc3)cc2)ccc(C(=O)Nc2ccc(C(=O)O)cc2)c1O | gyrA | enzyme activity | inhibitor |  |  | 5.44
Cc1cc(C)cc(S(=O)(=O)c2c(C(=O)NCCNS(=O)(=O)c3cccs3)[nH]c3ccc(Cl)cc23)c1 | gag-pol reverse transcriptase | enzyme activity | inhibitor | ELISA |  | 6.85
CCCC(CCC)C(=O)O | Aldo-keto reductase family 1 member A1 (AKR1A1, Homo sapiens, UniProt P14550) | enzyme activity | inhibitor | absorbance | pH 6.2 | 4.27
CCN1CCN(Cc2ccc(C(=O)Nc3ccc(C)c(Oc4ccc5c(c4)CC(=O)N5)c3)cc2C(F)(F)F)CC1 | ABL1 | enzyme activity | inhibitor |  |  | 5.74
COc1cc(/C=C2\SC(=O)NC2=O)cc(F)c1OCCNc1nc2c(cnn2C2CCCC2)c(=O)[nH]1 | cGMP-dependent 3',5'-cyclic phosphodiesterase (PDE2A, Homo sapiens, UniProt O00408) | enzyme activity | inhibitor |  |  | 6.78
Cc1cc(/C=C/C#N)cc(C)c1Nc1ccnc(Nc2ccc(C#N)cc2)n1 | gag-pol reverse transcriptase | enzyme activity | inhibitor |  |  | 7.85
Cc1cc(C)cc(S(=O)(=O)c2c(C(=O)NCCCNS(=O)(=O)c3ccccc3)[nH]c3ccc(Cl)cc23)c1 | gag-pol reverse transcriptase | enzyme activity | inhibitor | ELISA |  | 7.08
N#Cc1ccc(COc2cccc(C3CCN(Cc4nc5ccc(C(=O)O)cc5n4C[C@@H]4CCO4)CC3)n2)c(F)c1 | Gastric inhibitory polypeptide receptor (GIPR, Homo sapiens, UniProt P48546) | cAMP | antagonist |  |  | < 5.00
CC(C)Oc1c(NC(=O)c2ccc(NC(=O)[C@H](CC(N)=O)NC(=O)c3ccc(NC(=O)CCc4ccc(C#N)cc4)cc3)cc2)ccc(C(=O)Nc2ccc(C(=O)O)cc2)c1O | gyrA | enzyme activity | inhibitor |  |  | 6.00
Cc1cc(C)cc(S(=O)(=O)c2c(C(=O)NCCCCCNS(=O)(=O)c3ccc(Cl)cc3)[nH]c3ccc(Cl)cc23)c1 | gag-pol reverse transcriptase | enzyme activity | inhibitor | ELISA |  | 6.92
CC(=O)N[C@@H]1[C@@H](O)[C@H](O)[C@@H](CO)S[C@@H]1OP(=O)(O)OP(=O)(O)OC[C@H]1O[C@@H](n2ccc(=O)[nH]c2=O)[C@H](O)[C@@H]1O | UDP-N-acetylglucosamine--peptide N-acetylglucosaminyltransferase 110 kDa subunit (OGT, Homo sapiens, UniProt O15294) | enzyme activity | inhibitor |  |  | 4.10
COc1ccc(-c2oc3ncnc(NCc4ccccc4)c3c2-c2ccc(OC)cc2)cc1 | ERBB2 | enzyme activity | inhibitor | radiometric |  | 5.34
CC(C)Oc1c(NC(=O)c2ccc(NC(=O)[C@H](CC(N)=O)NC(=O)c3ccc(NC(=O)c4ccc(NC(=O)c5ccc([N+](=O)[O-])cc5)cc4)cc3)cc2)ccc(C(=O)Nc2ccc(C(=O)O)cc2)c1O | gyrA | enzyme activity | inhibitor |  |  | 5.60
N#Cc1ccc(Nc2nc(N)cc(Oc3ccc(-c4ccc(F)cc4)cc3F)n2)cc1 | gag-pol reverse transcriptase | enzyme activity | inhibitor |  |  | 7.22
Cc1cc(C)cc(S(=O)(=O)c2c(C(=O)NCCNS(=O)(=O)c3ccc([N+](=O)[O-])cc3)[nH]c3ccc(Cl)cc23)c1 | gag-pol reverse transcriptase | enzyme activity | inhibitor | ELISA |  | 7.00
